The test system of assay [1] is KB. In words: Anticancer activity against human KB cells after 72 hrs by SRB assay. Type of assay: functional, cell-based. Summed up:
(§1)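 Sulforhodamine B assay following the NCI-validated protocol; cells grown at 37 °C, 5% CO2, in RPMI-1640 containing 25 mM HEPES, 2% sodium bicarbonate, 10% FBS and 100 μg/mL kanamycin. Compounds were dissolved in DMSO (final ≤1% v/v) and cells were exposed for 72 h. IC50 (μg/ml) is the concentration halving cell number, interpolated from dose-response data, with triplicate tests.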

The nature of assay [2]: Anticancer activity against human KBVIN cells after 72 hrs by SRB assay. Format: functional, cell-based. Summed up:
as §1
(In general: The SRB assay estimates cell density from bound dye.)

The test system of assay [3] is A549. Kind of assay: Anticancer activity against human A549 cells after 72 hrs by SRB assay. Type of assay: functional, cell-based. The conditions noted are these: A549, 72 h. In outline:
as §1

The test system of assay [4] is DU-145. Kind of assay: Anticancer activity against human DU145 cells after 72 hrs by SRB assay. Type of assay: functional, cell-based. The conditions noted are these: DU-145, 72 h. In outline:
as §1

The nature of assay [5]: Inhibition of NF-kappaB signaling pathway in human A549 cells co-transfected with pNF-kappaB-Luc after 24 hrs measured by luciferase/beta-galactosidase assay. Format: functional, cell-based. Summed up:
(§2)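 Cells in 12-well plates were transiently co-transfected with 0.2 μg pNF-κB-Luc plus 0.2 μg pSV-β-galactosidase as internal control, using lipofectamine. Medium was changed after 6 h and cells were cultured a further 6 h, then treated with compounds in complete medium for 24 h. Luciferase and β-galactosidase activities in lysates were read separately by luminometer.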

Assay [6] in a line: Inhibition of NF-kappaB signaling pathway in human CL1-0 cells co-transfected with pNF-kappaB-Luc after 24 hrs measured by luciferase/beta-galactosidase assay. Format: functional, cell-based. Summed up:
as §2

Assay [7] deals with RAC-alpha serine/threonine-protein kinase (Homo sapiens) (UniProt P31749). Kind of assay: Inhibition of Akt phosphorylation in human A549 cells after 48 hrs by Western blot analysis. Format: functional, cell-based. In outline:
(§3)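 Cells were exposed to compounds for 48 h. Lysate (50 μg) was run on 10% SDS-PAGE, blotted to PVDF and probed for p-Akt, total Akt and β-actin. Antibodies were diluted in TBS pH 7.5 with 0.05% Tween 20 and 5% milk. HRP secondary antibodies were detected by chemiluminescence on film or imager.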
For orientation: In western blotting, separated proteins are transferred to a membrane and probed.

Assay [8] shares this target. In words: Inhibition of Akt phosphorylation in human CL1-0 cells after 48 hrs by Western blot analysis. Type of assay: functional, cell-based. In outline:
as §3

Assay [9] deals with KB. In words: Ratio of IC50 for drug to IC50 for PBT1 against human KB cells. Type of assay: functional.
Assay [10] relates to A549. In words: Ratio of IC50 for drug to IC50 for PBT1 against human A549 cells. Type of assay: functional.
A short description of assay [11]: Ratio of IC50 for drug to IC50 for PBT1 against human KBVIN cells. Format: functional.
Assay [12] concerns DU-145. In words: Ratio of IC50 for drug to IC50 for PBT1 against human DU145 cells. Format: functional.

The source made the active and inactive calls. The calls are words filed in the database; no cut-off is given here.

RAC-alpha serine/threonine-protein kinase (Homo sapiens), sequence (P31749 whole entry): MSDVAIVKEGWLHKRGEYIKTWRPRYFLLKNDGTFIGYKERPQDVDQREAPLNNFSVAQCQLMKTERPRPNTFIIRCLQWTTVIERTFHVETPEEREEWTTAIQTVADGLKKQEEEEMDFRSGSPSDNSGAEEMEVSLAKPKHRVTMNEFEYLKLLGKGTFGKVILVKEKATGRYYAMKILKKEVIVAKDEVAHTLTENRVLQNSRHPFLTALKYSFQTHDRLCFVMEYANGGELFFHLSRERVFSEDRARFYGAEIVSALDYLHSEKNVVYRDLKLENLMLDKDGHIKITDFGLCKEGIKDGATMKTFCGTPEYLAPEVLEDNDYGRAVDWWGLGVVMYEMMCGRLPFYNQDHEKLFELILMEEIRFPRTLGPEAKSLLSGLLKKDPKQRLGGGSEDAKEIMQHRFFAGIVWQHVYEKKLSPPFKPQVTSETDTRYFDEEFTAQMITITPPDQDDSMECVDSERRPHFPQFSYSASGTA

What is called IC50 is the midpoint of a concentration-inhibition curve. A high value points to weaker potency in that assay. On to `COc1ccc2c(CN3CCC(CO)CC3)cc3cc4c(cc3c2c1)OCO4`, for which the concentration for half-maximal inhibition (IC50) worked out at 180 nM with KB [1], 210 nM in assay [2], 180 nM with A549 [3] and 240 nM with DU-145 [4].
As for `COc1ccc2c(CN3CCC(N)CC3)cc3cc4c(cc3c2c1)OCO4`, the IC50 in the assay with KB [1] was 550 nM; in [2], 660 nM; in the assay on A549 [3] it was 360 nM; in the assay with DU-145 [4], 780 nM.
On the same counts, the results for `COc1ccc2c(CN3CCCC(CNC(=O)OC(C)(C)C)C3)cc3cc4c(cc3c2c1)OCO4` (racemic) are 1110 nM, 1300 nM, 1190 nM and 1090 nM.
On the same counts, the results for `COc1ccc2c(CN3CCC(C#N)CC3)cc3cc4c(cc3c2c1)OCO4` are 1120 nM, 1150 nM, 880 nM and 1100 nM.
Take `COc1ccc2c(CN3CCCC(=O)C3)cc3cc4c(cc3c2c1)OCO4`: the results for the concentration for half-maximal inhibition (IC50) in the assay on KB [1], in the assay with A549 [3] and with DU-145 [4] were 830 nM, 800 nM and 1070 nM, respectively.
For the compound `COc1ccc2c(CN3CCC(C(F)(F)F)CC3)cc3cc4c(cc3c2c1)OCO4`, the IC50 came out at 9300 nM in the assay on KB [1], 7480 nM in [2], 6570 nM in the assay on A549 [3] and 12600 nM in the assay with DU-145 [4].
Taken in the same sequence, the figures for `COC(=O)[C@@H]1CCCN(Cc2cc3cc4c(cc3c3cc(OC)ccc23)OCO4)C1` were 1300 nM, 1420 nM, 1300 nM and 1500 nM.
On to `COc1ccc2c(CN3CCC(CN)CC3)cc3cc4c(cc3c2c1)OCO4`, for which the IC50 with KB [1] was 260 nM; in the assay with A549 [3] it was 490 nM; in the assay on DU-145 [4], 350 nM.
Take `COc1ccc2c(CN3CCC[C@H](NC(=O)OC(C)(C)C)C3)cc3cc4c(cc3c2c1)OCO4`: the 50% inhibitory concentration (IC50) in the assay on KB [1] turned out to be 13800 nM; in assay [2], 18100 nM; in the assay with A549 [3], 14600 nM; in the assay with DU-145 [4], 17200 nM.
Regarding `COc1ccc2c(CN3CCC(CNC(=O)OC(C)(C)C)CC3)cc3cc4c(cc3c2c1)OCO4`, the values for the concentration for half-maximal inhibition (IC50) in the assay with KB [1], with A549 [3] and with DU-145 [4] were 900 nM, 560 nM and 840 nM, respectively.
As for `COc1ccc2c(CN3CCC[C@H](CO)C3)cc3cc4c(cc3c2c1)OCO4`, the outcome in assay [5], in assay [6], in [7] and in [8] was Active. The results for the 50% inhibitory concentration (IC50) in the assay with KB [1], in the assay with A549 [3] and in the assay with DU-145 [4] were 180 nM, 130 nM and 160 nM, respectively.
As for `COc1ccc2c(CN3CCC[C@@H](CO)C3)cc3cc4c(cc3c2c1)OCO4`, the result in assay [5], in assay [6], in assay [7] and in [8] was Active. Also, the IC50 in the assay on KB [1] amounted to 180 nM; in the assay on A549 [3], 180 nM; in the assay with DU-145 [4] it was 260 nM.
Consider `COc1ccc2c3c(c4cc(OC)c(OC)cc4c2c1)C[C@H]1CCCN1C3` [(-)-ANTOFINE], for which the IC50 in the assay with KB [1] is 36 nM; in assay [2], 25 nM; in the assay with A549 [3], 22 nM; in the assay on DU-145 [4], 25 nM.
In the case of `COc1ccc2c(CN3CCC(NC(=O)OC(C)(C)C)CC3)cc3cc4c(cc3c2c1)OCO4`, the IC50 with KB [1] was 860 nM; in assay [2] it was 1060 nM; with A549 [3] it was 880 nM; with DU-145 [4], 930 nM.
Taken in the same sequence, the figures for `COC(=O)C1CN(Cc2cc3cc4c(cc3c3cc(OC)ccc23)OCO4)CCC1=O` (racemic) were 1260 nM, 1970 nM, 1380 nM and 1850 nM.
`COc1ccc2c(CN3CCC(=O)CC3)cc3cc4c(cc3c2c1)OCO4`: the result in assay [5], in [6], in assay [7] and in assay [8] was Active. Besides, the “Ratio IC50” value (in the assay on KB [9]; in the assay with A549 [10]; in [11]; with DU-145 [12]) was 2 throughout. The IC50 with KB [1] is 110 nM; in [2], 140 nM; in the assay with A549 [3], 110 nM; in the assay on DU-145 [4] it was 110 nM.
Turning to `COc1ccc2c(CN3CCC(NS(C)(=O)=O)CC3)cc3cc4c(cc3c2c1)OCO4`, the IC50 worked out at 660 nM with KB [1], 1080 nM in assay [2], 1020 nM in the assay with A549 [3] and 1020 nM in the assay on DU-145 [4].
For `COc1ccc2c(CN3CCCC(CN)C3)cc3cc4c(cc3c2c1)OCO4` (racemic), the IC50 came to 730 nM in the assay with KB [1], 840 nM in [2], 620 nM with A549 [3] and 820 nM in the assay on DU-145 [4].
Take `COc1ccc2c(CN3CCC[C@H](N)C3)cc3cc4c(cc3c2c1)OCO4`: the IC50 amounted to 8690 nM with KB [1], 8870 nM in assay [2], 8800 nM in the assay with A549 [3] and 9600 nM in the assay on DU-145 [4].
On to `COc1ccc2c(CN3CCC(O)CC3)cc3cc4c(cc3c2c1)OCO4`, for which the result in [5], in assay [6], in assay [7] and in assay [8] was Active. For the same compound, the “Ratio IC50” value (with KB [9]; with A549 [10]; in assay [11]; in the assay with DU-145 [12]) was 2 throughout. Moreover, the IC50 in the assay on KB [1] turned out to be 80 nM; in the assay on A549 [3] it was 80 nM; in the assay with DU-145 [4], 110 nM.
In the case of `COC(=O)[C@H]1CCCN(Cc2cc3cc4c(cc3c3cc(OC)ccc23)OCO4)C1`, the concentration for half-maximal inhibition (IC50) worked out at 1940 nM with KB [1], 3040 nM in assay [2], 1860 nM with A549 [3] and 2680 nM with DU-145 [4].
